Source: PubChem BioAssay (several laboratories)
CAL PDZ FP-1 = human CAL PDZ-peptide interaction inhibition. Q9HD26. purified CAL PDZ, TMR-peptide fluorescence polarization, 1 h. inhibition, % at 20 µM. actives 0.02% (n = 330,000);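 active means highest replicate inhibition of at least 40%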
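material = purified tagged CAL PDZ domain construct (CerCALP) | buffer or medium = sodium phosphate/NaCl buffer pH 7.4 with TCEP, IgG, Thesit | reagent = TMR-labelled reporter peptide T*-PRC34 bound in PDZ groove | incubation = 1 h room-temperature incubation prior to read | measured by = fluorescence polarization (mP) | evaluation = percent inhibition from loss of millipolarization | control set = unlabelled peptide and DMSO controls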
Tn7 DDE FP = disrupts Tn7 cyclic peptide binding to fibrin D-Dimer-E complex | P02675 | FP displacement of FITC-Tn7 peptide from fibrin DD(E); 0% = median of compound wells per plate | inhibition, % at 8.3 µM | actives 0.13% (n = 370,000);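 active means inhibition above the mean of compounds falling within the control limits plus 3 SD of them, cut at about 14% in these data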
Target sequence (P02675 whole entry, looked up): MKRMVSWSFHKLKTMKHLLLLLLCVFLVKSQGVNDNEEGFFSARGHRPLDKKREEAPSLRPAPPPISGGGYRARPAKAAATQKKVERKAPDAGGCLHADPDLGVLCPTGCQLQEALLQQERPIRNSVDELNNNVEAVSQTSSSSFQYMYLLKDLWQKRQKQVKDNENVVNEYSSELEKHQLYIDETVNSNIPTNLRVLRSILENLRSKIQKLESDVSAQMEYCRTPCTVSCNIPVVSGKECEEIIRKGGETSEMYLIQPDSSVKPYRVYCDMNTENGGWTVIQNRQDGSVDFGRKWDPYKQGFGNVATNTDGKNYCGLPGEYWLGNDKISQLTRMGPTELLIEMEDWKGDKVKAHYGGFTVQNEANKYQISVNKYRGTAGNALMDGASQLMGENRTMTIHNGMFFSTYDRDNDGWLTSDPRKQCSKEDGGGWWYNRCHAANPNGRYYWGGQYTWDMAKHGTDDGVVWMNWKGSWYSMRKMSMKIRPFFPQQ
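Test system – human fibrin DD(E) · Times – 10 min preincubation, 3 h with tracer, room temperature · Detection – fluorescence polarization of the labelled Tn7 tracer · Measure – percent inhibition normalized to high-control wells · Benchmarks – high control wells with 10 µM unlabelled Aha-Tn7 peptide (full inhibition) · Repeats – singlicate testing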
CAL PDZ FP-2 = inhibitors of human CAL PDZ peptide binding | Q9HD26 | purified CAL PDZ, TMR-peptide fluorescence polarization, 1 h | inhibition, % at 24.9 µM | actives 0.92% (n = 300,000) | AID 602252;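 active means mean inhibition of at least 30% with at least half of replicates also reaching 30%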
DDE Tn6 FP inh = inhibitors of Tn6 peptide binding to human fibrin DD(E) | Fibrin DD(E) TRITC-Tn6 fluorescence polarization displacement | inhibition, % at 8.3 µM | actives 0.21% (n = 370,000) | AID 720509;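 active means inhibition above a per-campaign cutoff: mean of compounds within control limits plus 3 SD, cut at about 15% in these data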
GRK2 aptamer HTS = blocks RNA aptamer binding to human GRK2. bead flow cytometry, FAM-aptamer displacement from GRK2. actives 0.59% (n = 330,000). inhibition of aptamer binding, % at 10 µM. P25098;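 active means inhibition of aptamer binding above 40%, roughly 3 SD of noise, on plates passing a quality check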;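 further: median bead fluorescence of bound FAM aptamer so fluorescent compounds give negative values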
ARNT TACC3 PPI = ARNT/TACC3 interaction disruption; AID 623870; actives 0.66% (n = 390,000); AlphaScreen His-ARNT PAS-B/GST-TACC3 binding, luminescence; TACC3 fragment carries E629A point mutation; inhibition, % at 9.99 µM; Q9Y6A5;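 active means mean inhibition of replicates at least 50% and at least half of replicates each reaching 50%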
GRK2 inh confirm = human GRK2 inhibition confirmation, cherry pick 1 | shares compounds with GRK2 aptamer HTS | bead-bound GRK2, FAM-aptamer displacement, flow cytometry | aptamer displacement, % at 10 µM | actives 4% (n = 2,000) | AID 504451;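 active means aptamer displacement above 40%, near three times the noise of non-fluorescent compounds, on plates passing quality checks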;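 further: negative values mostly reflect intrinsic compound fluorescence rather than true enhancement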
Aptamer quench 1 = fluorescent aptamer quenching in GRK2 counter-screen dose response; shares compounds with GRK2 aptamer HTS; Fluorescent RNA aptamer beads, flow cytometry; hits give high values; fluorescence change (kMESF span), kMESF (no concentration beside the values); 110 tested, under 10 active; AID 504521;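 active means compounds whose bead fluorescence drops by more than 37 kMESF across the dose range, marking them as dye quenchers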
FAM quench CP1 = quenches fluorescent RNA aptamer, GRK2 hit artifact; shares compounds with GRK2 aptamer HTS; Carboxyfluorescein RNA aptamer on beads, flow cytometry quenching; hits give low values; fluorescence response (% of DMSO), % at 10 µM; 2,000 tested, under 10 active;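 active means compounds that quench the bead-bound fluorescent RNA probe, cutting fluorescence to under half of the solvent control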;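 further: counterscreen run without GRK2 so only probe quenching by compound is measured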
GRK2 CP2 = human GRK2 inhibition confirmation, cherry pick 2; shares compounds with GRK2 aptamer HTS; bead-bound GRK2, FAM-aptamer displacement, flow cytometry; inhibition of aptamer binding, % at 10 µM; 360 tested, under 10 active; AID 504782;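 active means inhibition of aptamer binding above 40%, about triple the noise seen with nonglowing compounds, on plates passing quality control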;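 further: negative values mostly come from compounds that fluoresce themselves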
FAM quench CP2 = counter-screen for GRK2 binding hits: quenchers of fluorescent RNA aptamer. 360 tested, under 10 active. fluorescence response vs DMSO, % at 10 µM. shares compounds with GRK2 aptamer HTS. carboxyfluorescein RNA aptamer beads, flow cytometry quenching; hits give low values;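 active means response vs DMSO under 50%, meaning signal dropped by over half, treated as fluorescence quencher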;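 further: labelled aptamer on streptavidin beads without GRK2 as a quench counter-screen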
Numbers stand for hits; – = inactive; · = no result given. The list is not random: actives were taken first. Their share in the collection is about 1.8%.

SMILES	CAL PDZ FP-1	Tn7 DDE FP	CAL PDZ FP-2	DDE Tn6 FP inh	GRK2 aptamer HTS	ARNT TACC3 PPI	GRK2 inh confirm	FAM quench CP1	others
C[C@@H]1CN([C@@H](C)CO)C(=O)Cc2cc(NC(=O)Nc3ccc(C(F)(F)F)cc3)ccc2O[C@@H]1CN(C)S(=O)(=O)c1cccs1	·	·	·	·	·	–	·	·
Cc1ccnc(NC(=O)COC(=O)c2ccc(F)cc2F)n1	–	–	–	–	–	–	–	–
CC(C)CCn1c(COc2ccccc2)n[nH]c1=S	–	–	–	–	53	·	–	–
O=C(NNc1ncccc1-n1cccc1)c1ccc(Cl)cc1	–	–	–	–	–	–	·	·
O=C1COc2ccc(S(=O)(=O)N3CCc4ccccc43)cc2N1	–	–	–	–	–	–	·	·
Cc1ccc(CNC(=O)CCS(=O)(=O)c2ccc(Br)cc2)cc1	–	–	–	–	·	–	·	·
C[C@@H]1CN([C@@H](C)CO)C(=O)c2cc(C3=CCCC3)cnc2O[C@@H]1CN(C)C(=O)c1ccccc1	·	·	·	·	·	–	·	·
CCC(=O)Nc1cccc(C2=NOC3(C2)C[C@H](C(N)=O)N(C(=O)Cc2ccc([N+](=O)[O-])cc2)C3)c1 (stereo partly drawn)	–	–	–	–	–	–	·	·	GRK2 CP2=–;FAM quench CP2=–
COC(=O)[C@H](CC(C)C)N1Cc2nnn(Cc3ccccc3)c2-c2cc(F)ccc2S1(=O)=O	·	–	·	–	·	·	·	·
CN(C)S(=O)(=O)c1cccc(C(=O)NC2CCCc3ccccc32)c1 (stereo not drawn)	–	–	–	–	–	–	·	·
CCCCc1nnc(NC(=O)CCS(=O)(=O)c2ccc(Cl)cc2)s1	–	–	–	–	–	–	–	–
CC(C)Oc1ccc(NC(=O)CCC(=O)O)cc1	–	–	–	–	–	–	·	·
CCOc1ccc(NC(=O)NCc2ccccn2)cc1	–	–	–	–	–	–	·	·
COc1ccc(OCCN2CCN(C(=O)c3ccc(OC(F)F)c(OC)c3)CC2)cc1	–	–	–	–	56	–	–	–
O=C(NC1CC2CCCC(C1)N2C(=O)Nc1ccccc1Cl)C1CC1 (stereo not drawn)	–	–	–	–	–	–	·	·
CC1(C)c2ccccc2N2CC(=O)NC21/C=C/c1ccco1 (stereo not drawn)	–	–	–	–	–	–	·	·
Cc1ccc(CNC(=O)CN2C(=O)NC(C)(c3ccc(Cl)cc3)C2=O)cc1 (stereo not drawn)	–	–	·	–	–	–	·	·
Cc1cc2c(cc1S(=O)(=O)N1CCc3ccccc31)NC(=O)CO2	–	–	–	–	73	–	–	–
Cc1cc(/C=N\NC(=O)COc2cccc3cccnc23)c(C)n1-c1ccccc1	–	–	–	–	–	–	·	·
CCCCCn1c(CN2CCCCC2CC)nc2c1c(=O)n(C)c(=O)n2C (stereo not drawn)	–	–	–	–	–	–	–	–
O=C1C2CC=CCC2C(=O)N1Cc1ccccc1Cl (stereo not drawn)	–	–	–	–	42	–	·	·	GRK2 CP2=–;FAM quench CP2=–
Cc1cc(C)c(S(=O)(=O)c2c(C)cccc2C)c(Cl)n1	–	–	·	–	81	–	–	–
COc1ccc(-c2noc(N3CCC(C(=O)Nc4ccc(OC)c(OC)c4)CC3)n2)cc1	–	–	–	–	83	–	–	–
O=[N+]([O-])c1cc(/C=N/Nc2nc3ccccc3[nH]2)c(O)cc1O	·	–	·	–	45.0	·	–	–
CO[C@H]1CN(C)C(=O)c2ccc(NC(=O)C3CCOCC3)cc2OC[C@@H](C)NC[C@H]1C	·	·	·	·	·	–	·	·
SMILES	CAL PDZ FP-1	Tn7 DDE FP	CAL PDZ FP-2	DDE Tn6 FP inh	GRK2 aptamer HTS	ARNT TACC3 PPI	GRK2 inh confirm	FAM quench CP1	others
Cc1ccc(CNC(=O)CN2C(=O)NC(C)(c3cccc(Br)c3)C2=O)cc1 (stereo not drawn)	–	–	–	–	56	–	–	–
C[C@H](CO)N1C[C@H](C)[C@@H](CN(C)C(=O)Nc2ccc(C(C)(C)C)cc2)OCc2cn(nn2)CCCC1=O	·	–	·	–	·	–	·	·
CCOc1ccc(NC(=O)CN(C)C(=O)c2cc(-c3ccco3)nc3ccccc23)cc1OCC	–	–	·	–	·	–	–	–
CO[C@H]1CN(C)C(=O)c2ccc(NC(=O)c3ccc(Oc4ccccc4)cc3)cc2OC[C@@H](C)NC[C@H]1C	·	·	·	·	·	–	·	·
Cc1ccc(C(=O)Nc2cccc(-c3ccc(N4CCOCC4)nn3)c2)cc1C	–	–	–	–	–	–	–	–
CC(O)c1cccc(NC(=O)C2CCCCC2)c1 (stereo not drawn)	–	–	·	–	53.0	–	–	–
C/C=C/c1cnc2c(c1)C(=O)N([C@@H](C)CO)C[C@@H](C)[C@@H](CN(C)C(=O)NC1CCCC1)O2	·	·	·	·	·	–	·	·
C/C=C/c1cnc2c(c1)C(=O)N([C@H](C)CO)C[C@H](C)[C@H](CN(C)C(=O)c1ccc3c(c1)OCO3)O2	·	·	·	·	·	–	·	·
O=C(O)C(O)Cc1c[nH]c2ccccc12 (stereo not drawn)	–	–	–	–	67.0	–	–	–
CCC(C)NC(=O)CNC(=O)c1nn(-c2ccc(OC)cc2OC)c(=O)c2ccccc12 (stereo not drawn)	–	–	–	–	–	–	–	–
Nc1[nH]c(C(=O)c2ccc(Br)cc2)c(-c2ccccn2)c1C(=O)NCCc1c[nH]c2ccccc12	·	–	·	–	·	·	·	·
O=c1[nH]cnc2onc(-c3ccc(F)cc3)c12	–	–	–	–	–	–	–	–
Cc1cccc(NC(=O)CCS(=O)(=O)c2cccc3nsnc23)c1C	–	–	–	–	–	–	·	·	GRK2 CP2=–;FAM quench CP2=–
O=C(C[n+]1cc(Br)cc2ccccc21)c1ccccc1	–	–	–	–	45.0	–	–	–
COc1ccc(Cl)cc1C(=O)OCC(=O)N(CC(C)C)c1c(N)n(Cc2ccccc2)c(=O)[nH]c1=O	–	–	–	–	–	–	·	·
